Experimental findings from ChEMBL document CHEMBL4725242, “Discovery of GS-9688 (Selgantolimod) as a Potent and Selective Oral Toll-Like Receptor 8 Agonist for the Treatment of Chronic Hepatitis B” (J Med Chem, 2020) are described below.

Calls of active or inactive are those of the source.

Data set [1] concerns the target T1, Interferon-induced helicase C domain-containing protein 1 (Homo sapiens) (UniProt Q9BYX4).
T1 sequence (whole entry): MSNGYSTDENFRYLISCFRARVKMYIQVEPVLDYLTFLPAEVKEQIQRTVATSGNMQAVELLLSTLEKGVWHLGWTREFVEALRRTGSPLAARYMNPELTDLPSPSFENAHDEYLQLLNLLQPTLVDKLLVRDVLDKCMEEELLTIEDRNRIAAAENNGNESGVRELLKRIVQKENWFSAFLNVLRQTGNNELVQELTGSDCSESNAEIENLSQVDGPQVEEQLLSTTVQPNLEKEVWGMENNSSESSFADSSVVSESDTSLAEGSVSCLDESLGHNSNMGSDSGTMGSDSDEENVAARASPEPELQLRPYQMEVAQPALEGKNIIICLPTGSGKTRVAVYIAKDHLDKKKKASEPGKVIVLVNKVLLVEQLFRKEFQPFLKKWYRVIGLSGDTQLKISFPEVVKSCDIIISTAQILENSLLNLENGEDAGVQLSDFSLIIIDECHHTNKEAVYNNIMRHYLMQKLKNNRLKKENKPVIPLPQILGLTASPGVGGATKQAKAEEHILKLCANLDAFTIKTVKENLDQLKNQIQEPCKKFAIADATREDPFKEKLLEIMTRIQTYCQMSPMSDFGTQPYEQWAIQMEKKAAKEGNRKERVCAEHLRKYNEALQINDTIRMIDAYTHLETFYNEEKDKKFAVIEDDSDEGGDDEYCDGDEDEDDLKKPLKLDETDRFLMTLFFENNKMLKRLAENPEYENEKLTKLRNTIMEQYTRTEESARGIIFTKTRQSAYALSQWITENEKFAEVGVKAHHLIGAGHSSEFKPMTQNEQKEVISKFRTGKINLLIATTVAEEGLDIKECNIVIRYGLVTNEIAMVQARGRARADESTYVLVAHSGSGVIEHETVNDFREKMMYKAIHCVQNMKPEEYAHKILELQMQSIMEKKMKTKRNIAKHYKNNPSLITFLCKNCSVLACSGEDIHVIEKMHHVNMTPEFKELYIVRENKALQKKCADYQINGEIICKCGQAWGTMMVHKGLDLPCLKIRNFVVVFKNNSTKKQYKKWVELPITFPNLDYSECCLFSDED
The experiment in a line: Agonist activity at human MDA5 expressed in HEK293 cells assessed as induction of IFN-inducible ISG54 promoter activity up to 10 uM after overnight incubation by secreted lucia luciferase reporter gene assay. Type of data set: cell-based. Particulars: dose microM <=10. The procedure, abridged: (§1)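 HEK293 cells stably expressing individual human TLRs or other innate immune receptors, used as reporter gene assays. Minimum effective concentration defined as the level giving a 3-fold rise over background.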

Data set [2] has as its target T2, Toll-like receptor 9 (Homo sapiens) (UniProt Q9NR96).
T2 sequence (whole entry): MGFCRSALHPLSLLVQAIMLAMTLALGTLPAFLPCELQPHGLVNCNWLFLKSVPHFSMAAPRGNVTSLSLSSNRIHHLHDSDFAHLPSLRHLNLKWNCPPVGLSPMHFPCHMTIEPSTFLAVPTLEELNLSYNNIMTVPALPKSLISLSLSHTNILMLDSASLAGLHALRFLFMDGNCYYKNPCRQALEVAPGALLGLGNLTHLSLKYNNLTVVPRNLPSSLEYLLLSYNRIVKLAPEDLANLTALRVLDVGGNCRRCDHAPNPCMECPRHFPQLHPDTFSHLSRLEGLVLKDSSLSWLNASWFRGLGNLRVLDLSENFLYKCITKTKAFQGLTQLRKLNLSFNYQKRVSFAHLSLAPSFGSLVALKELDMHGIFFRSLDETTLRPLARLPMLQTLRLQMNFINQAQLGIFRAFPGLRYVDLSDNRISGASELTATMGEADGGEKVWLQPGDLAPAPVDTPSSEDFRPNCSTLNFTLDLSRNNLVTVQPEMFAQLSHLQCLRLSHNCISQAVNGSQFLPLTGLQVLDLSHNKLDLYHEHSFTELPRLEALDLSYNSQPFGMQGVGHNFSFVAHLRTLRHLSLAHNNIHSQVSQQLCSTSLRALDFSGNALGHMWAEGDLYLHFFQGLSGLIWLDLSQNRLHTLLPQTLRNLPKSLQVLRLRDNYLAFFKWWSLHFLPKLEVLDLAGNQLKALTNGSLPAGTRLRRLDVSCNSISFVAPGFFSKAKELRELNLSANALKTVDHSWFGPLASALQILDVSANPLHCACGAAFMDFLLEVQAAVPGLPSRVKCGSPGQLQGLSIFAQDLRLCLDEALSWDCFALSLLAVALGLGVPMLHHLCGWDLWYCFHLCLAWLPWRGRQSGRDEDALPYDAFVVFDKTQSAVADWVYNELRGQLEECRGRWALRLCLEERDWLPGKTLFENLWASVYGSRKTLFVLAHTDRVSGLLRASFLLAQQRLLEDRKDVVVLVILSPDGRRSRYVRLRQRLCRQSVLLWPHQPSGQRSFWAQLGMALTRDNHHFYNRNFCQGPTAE
The experiment in a line: Agonist activity at human TLR9 expressed in HEK293 cells assessed as increase in NF-kappaB activation up to 10 uM incubated for 18 hrs by quanti-blue SEAP reporter gene assay. The class given is cell-based. Particulars: dose microM <=10, time […]. Summed up:
as §1
(Reporter assays use an easily measured gene product as a stand-in for the process of interest.)

The target in data set [3] is Nucleotide-binding oligomerization domain-containing protein 2 (Homo sapiens) (UniProt Q9HC29). The data set can be described thus: Agonist activity at human NOD2 expressed in HEK293 cells assessed as increase in NF-kappaB activation up to 10 uM incubated for 24 hrs by quanti-blue SEAP reporter gene assay. As to conditions: dose microM <=10, time 24.0 hrs. The class given is cell-based. The procedure, abridged: as §1
Sequence of Nucleotide-binding oligomerization domain-containing protein 2 (Homo sapiens) (Q9HC29 whole entry, the tested form may be a part): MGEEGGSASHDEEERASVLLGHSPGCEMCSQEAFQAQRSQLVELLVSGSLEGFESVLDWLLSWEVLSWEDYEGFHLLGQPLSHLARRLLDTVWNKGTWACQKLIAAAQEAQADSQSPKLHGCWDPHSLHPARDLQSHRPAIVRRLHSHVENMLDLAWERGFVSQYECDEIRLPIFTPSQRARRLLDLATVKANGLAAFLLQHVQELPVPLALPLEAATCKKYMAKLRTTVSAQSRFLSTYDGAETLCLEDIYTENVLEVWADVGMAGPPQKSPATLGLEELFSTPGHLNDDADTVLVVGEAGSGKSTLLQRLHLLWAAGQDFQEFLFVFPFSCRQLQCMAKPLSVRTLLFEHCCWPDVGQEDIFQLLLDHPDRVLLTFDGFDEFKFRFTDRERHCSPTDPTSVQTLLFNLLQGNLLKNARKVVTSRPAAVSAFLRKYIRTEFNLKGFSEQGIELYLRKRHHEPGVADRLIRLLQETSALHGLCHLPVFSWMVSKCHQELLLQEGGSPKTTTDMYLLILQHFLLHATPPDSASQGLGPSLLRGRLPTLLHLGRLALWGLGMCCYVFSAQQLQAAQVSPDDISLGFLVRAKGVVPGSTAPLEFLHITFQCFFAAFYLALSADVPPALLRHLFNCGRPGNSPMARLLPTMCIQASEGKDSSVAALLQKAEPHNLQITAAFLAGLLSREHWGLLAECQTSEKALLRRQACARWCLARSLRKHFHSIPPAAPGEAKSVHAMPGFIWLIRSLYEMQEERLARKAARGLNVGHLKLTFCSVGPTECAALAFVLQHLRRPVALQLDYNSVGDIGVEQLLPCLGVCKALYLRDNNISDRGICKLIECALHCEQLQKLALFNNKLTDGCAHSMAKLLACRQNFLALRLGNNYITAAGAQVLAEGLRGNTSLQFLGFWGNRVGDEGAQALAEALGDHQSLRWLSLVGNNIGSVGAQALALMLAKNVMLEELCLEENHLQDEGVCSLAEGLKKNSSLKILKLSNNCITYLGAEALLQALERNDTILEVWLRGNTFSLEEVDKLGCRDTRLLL

Data set [4] concerns the target T3, C-type lectin domain family 4 member E (Homo sapiens) (UniProt Q9ULY5).
T3 sequence (whole entry): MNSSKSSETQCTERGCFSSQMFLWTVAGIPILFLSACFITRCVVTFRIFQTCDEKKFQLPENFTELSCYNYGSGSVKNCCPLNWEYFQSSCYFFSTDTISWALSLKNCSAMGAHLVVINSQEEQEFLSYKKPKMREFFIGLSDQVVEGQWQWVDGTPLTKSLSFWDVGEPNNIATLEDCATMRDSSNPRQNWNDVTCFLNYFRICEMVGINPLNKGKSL
The experiment in a line: Agonist activity at human Mincle receptor up to 10 uM. As to conditions: dose microM <=10.

The nature of data set [5]: Immunomodulatory activity in human primary hepatocytes infected with HBV assessed as stimulation of CD8+T cell response to virus by measuring decrease in HBsAg production treated with media from PBMC stimulated with 10 nM compound for 10 days relative to control. Also on record: scale not given: the % may be the effect or the level left. Particulars: time 10 day. Type of data set: functional.

A short description of data set [6]: Volume of distribution at steady state in Sprague-Dawley rat at 1 mg/kg, iv administered as 30 mins infusion by HPLC-MS analysis. The class given is ADME, organism-based. As to conditions: in vivo, read-out: Vdss. The procedure, abridged: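 30-min intravenous infusion: Sprague Dawley rats 1 mg/kg, beagle dogs 0.25 mg/kg, cynomolgus monkeys 0.1 mg/kg; n = 3 per species, reported as mean ± SD.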

The nature of data set [7]: Oral bioavailability in Sprague-Dawley rat at 5 mg/kg administered via gavage by HPLC-MS analysis. The class given is ADME, organism-based. As to conditions: in vivo. Summed up:
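Oral dosing in 2% ethanol/40% PEG 300/58% 0.01N HCl: Sprague Dawley rats 5 mg/kg, beagle dogs 0.5 mg/kg, cynomolgus monkeys 3 mg/kg.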

The nature of data set [8]: Drug metabolism in human hepatocytes assessed as core oxidation. The class given is ADME, cell-based, Hepatocyte.

`CCCC[C@](C)(CO)Nc1nc(N)nc2cc(F)cnc12` [SELGANTOLIMOD]: the outcome in data set [1], in data set [2], in data set [3] and in data set [4] was inactive. Besides, the Activity in data set [5] is reported as over 50%. Also, in data set [6], the Vd was determined as 1.1 L/kg. In data set [7], the bioavailability (as a rule, dose-corrected exposure relative to a reference, in per cent) was found to be 8.8%. The Drug metabolism result in data set [8] is on record as “Metabolite_Notdetected”.
